# Screening data: PubChem BioAssay, several laboratories
# Calb FLC – C. albicans growth modulation with fluconazole; 300,000 compounds, 0.57% hits; growth inhibition, % (test concentration not listed); C. albicans CaCi-2 (fluconazole-resistant clinical isolate) + fluconazole, Alamar Blue growth, 48 h;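 active = growth inhibition above about 58% in most replicates, limit read from the data, passing the limit was not always enough; inconclusive = exactly half the replicates above a set limit; inactive = most replicates below a set limit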;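 also: all wells also contain fluconazole at 8 µg/ml as a sub-toxic cotreatment; 0% = median of DMSO wells and 100% = median of geldanamycin control wells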
# SKKanGAS inh – SKKanGAS growth inhibition; S. pyogenes SKKanGAS, kanamycin growth, BacTiter-Glo, 6 h; inhibition, % at 7.5 µM; 300,000 compounds, 1.3% hits; AID 1662;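 active = mean replicate score, as percent of positive control median, at least 50; inconclusive = mean below 50 but one replicate at or above 50; inactive = mean and every replicate below 50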;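 also: strain carries kanamycin resistance gene driven by streptokinase promoter and grows in 40 µg/ml kanamycin; loss of luminescence reflects streptokinase promoter inhibition or plain growth inhibition; 0% = median of DMSO wells and 100% = positive control at its reference dose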
# HGIII-sPLA2 inh – Blocks human group III sPLA2 activity; inhibition, % at 12.2 µM; 370,000 compounds, 0.56% hits; QFRET BODIPY PC-A2 liposome hydrolysis, fluorescence; Q9NZ20;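 active = inhibition above mean plus 3 SD of compounds lying within the high and low control bounds, cut at about 19% in these data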;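 also: 0% = median of test compound wells and 100% = no enzyme DMSO wells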
# Target sequence (Q9NZ20 whole entry, looked up): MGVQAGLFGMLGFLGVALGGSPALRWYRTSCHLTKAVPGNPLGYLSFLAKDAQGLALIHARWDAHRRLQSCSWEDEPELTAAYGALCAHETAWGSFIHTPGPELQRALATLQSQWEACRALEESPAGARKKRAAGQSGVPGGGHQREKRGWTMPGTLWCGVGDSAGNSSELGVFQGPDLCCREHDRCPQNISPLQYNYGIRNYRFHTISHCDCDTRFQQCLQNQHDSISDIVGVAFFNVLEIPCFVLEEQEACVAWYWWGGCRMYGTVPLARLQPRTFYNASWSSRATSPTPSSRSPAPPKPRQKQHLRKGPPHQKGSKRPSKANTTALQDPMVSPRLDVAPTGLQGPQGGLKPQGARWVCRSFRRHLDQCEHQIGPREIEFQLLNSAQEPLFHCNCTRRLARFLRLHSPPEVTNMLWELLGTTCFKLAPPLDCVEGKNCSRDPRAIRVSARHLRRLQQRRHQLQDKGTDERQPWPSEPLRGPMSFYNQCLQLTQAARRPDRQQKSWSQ
# ASAP1 inh – inhibitors of human ASAP1 ArfGAP activity. Q9ULH1. ASAP1-stimulated ARF1 GTP hydrolysis, GDP FP detection. inhibition, % at 16.5 µM. 360,000 compounds, 0.19% hits. AID 624377; in the data active = inhibition above about 25%;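 also: 0% = vehicle with enzyme and substrate and 100% = no enzyme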
# ARFGAP1 inh – inhibits rat ARF GTPase activating protein 1; Arfgap1-stimulated ARF1 GTP hydrolysis, GDP FP detection; inhibition, % at 16.5 µM; 360,000 compounds, 0.26% hits; AID 651572;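 active = inhibition above a per-plate limit, mean inhibition of low control wells plus 3 SD, cut at about 25% in these data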;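 also: 0% = DMSO wells with enzyme and 100% = wells lacking Arfgap1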
# Target sequence (Q62848 1-136 limits assumed): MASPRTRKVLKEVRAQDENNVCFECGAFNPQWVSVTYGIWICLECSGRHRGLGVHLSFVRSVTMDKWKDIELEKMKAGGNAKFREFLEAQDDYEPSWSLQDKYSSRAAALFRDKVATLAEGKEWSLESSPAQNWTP
#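 Assay system: purified rat His6-Arfgap1 residues 1-136 (GAP domain); Reagent: human Δ17 ARF1 bound to GTP; Dosing: 16.5 µM single point, 1.26% DMSO; Times: GTP hydrolysis reaction 2 h at 25 °C; Signal: FP, GDP Alexa 633 tracer displaced from anti-GDP antibody, 620/688 nm; Measure: % inhibition from polarization.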
# Numbers without * were called inactive; ? = inconclusive; · = no result given. This is a sample that favours compounds with a hit; in the whole collection about 2.3% have one here.
SMILES,Calb FLC,SKKanGAS inh,HGIII-sPLA2 inh,ASAP1 inh,ARFGAP1 inh
O=C(Nc1ccc2c(c1)N(S(=O)(=O)c1cccs1)CCC2)c1c(F)cccc1Cl,13.7,51.2*,-3.8,-13.8,-1.3
COc1cccc(OC)c1C(=O)Nc1ccc2c(c1)N(S(=O)(=O)c1cccs1)CCC2,9.6,-7.5,6.9,10.2,3.9
CC(=O)/C(=N/Nc1ccc(Br)cc1)N1CCCc2ccccc21,25.8,51.5*,17.9,-4.5,-4.3
Nc1ncnc(Nc2ccc(F)cc2)n1,-17.4,-0.2,-2.0,1.2,1.2
O=C(Cc1nc2ccccc2s1)c1ccc(O)cc1O,91.3*,3.0,·,·,·
COc1ccc(C2CC(c3ccccc3)=NN2c2ccc(N)cc2)cc1 (centres undefined),16.8,-5.7,7.4,11.9,-1.3
Cc1ccc(C(=O)Nc2nc3ccccc3c(=O)s2)cc1,86.9*,-9.1,4.7,-4.0,20.0
COc1ccc(-c2ccc3c(n2)CCCN3S(=O)(=O)c2ccccc2C)cc1,·,·,-8.3,11.7,0.1
Oc1c(C(Nc2ccccn2)c2ccccn2)ccc2cccnc12 (centres undefined),3.2,72.5*,12.5,-10.1,5.0
CCOC(=O)c1ccc(Nc2nc(C)cc(C)n2)cc1,4.3,2.8,3.6,0.0,2.0
COc1ccc(C(NC(C)=O)c2cc(Cl)c3cccnc3c2O)cc1 (centres undefined),2.6,53.1*,-6.1,1.7,6.9
COc1cccc(/C=C/c2ccc3cccc(O)c3n2)c1,2.7,98.1*,-0.9,7.0,17.1
Cc1cccc(-c2oc3ccccc3c2-c2ccc3c(c2)OCO3)c1,-6.4,52.2*,-0.5,5.9,-15.0
COc1cccc(CNC(=O)[C@H]2CCCN2C(=O)[C@H]2CCCN2C(=O)c2ccc(Cl)cc2)c1,·,·,-1.3,4.5,-1.5
O=C(Cn1ncc(Cl)c(Cl)c1=O)c1ccc(Cl)cc1,-3.1,-2.6,1.1,-20.2,-8.8
CC(=O)N1CCN(C(=O)CN2C(=O)CC(C)(C)S(=O)(=O)c3ccccc32)CC1,·,·,15.4,·,·
O=C(NC(=S)NNC(=O)c1ccccc1[N+](=O)[O-])c1ccccc1,-3.4,23.5,3.5,-14.1,-2.2
Nc1ccc(-c2nc3nc(N)nc(N)c3nc2-c2ccc(N)cc2)cc1,-13.0,62.2*,7.5,-0.3,10.8
O=C(CNS(=O)(=O)c1ccc(Cl)cc1)N1CCN(c2ccc(F)cc2)CC1,·,·,-10.6,-8.2,-16.8
Cc1cc(C)n(-c2nc(NCCN(C)C)c3c4c(sc3n2)CCCC4)n1,79.7*,16.5,-21.1,-2.8,4.8
Cc1ccc(S(=O)(=O)n2ccc(-c3c(-c4ccccc4)noc3C)n2)cc1,·,·,-3.3,·,·
CCOC(=O)[C@]12CCCC=C1N(Cc1ccc(OC)cc1)C(=O)[C@@H]2CC(=O)NCc1ccccc1,·,·,-11.0,·,·
CN1/C(=C\C(=O)C[n+]2ccc(C(=O)c3ccccc3)cc2)C(C)(C)c2ccccc21,98.2*,15.6,-23.3,-0.3,-1.3
O=[N+]([O-])c1ccc(NC(=S)NCCc2ccc(Cl)cc2)cc1,-22.1,98.5*,-37.0,12.4,10.3
O=[N+]([O-])c1ccc(/C=C/c2ccc3cccc(O)c3n2)cc1,-1.3,-1.3,3.2,6.6,0.9
SMILES,Calb FLC,SKKanGAS inh,HGIII-sPLA2 inh,ASAP1 inh,ARFGAP1 inh
O=C(OCc1ccccc1)N1CCC2CC1c1ccc(N3CCOCC3)cc12 (centres undefined),·,·,12.8,-10.2,-2.5
Cc1ccc2c(c1)C(CS(=O)(=O)NCc1ccc(F)cc1)NC2 (centres undefined),·,·,-1.9,·,·
Cc1oc(-c2ccc(F)cc2)nc1CN(Cc1ccccn1)CC1CCCO1 (centres undefined),-8.2,60.8*,-4.8,-0.5,-8.9
COC(=O)C(Nc1ccccc1Cl)(c1cc(C)c(O)c(C)c1)C(F)(F)F (centres undefined),30.2,88.4*,-30.4,0.2,15.1
COc1cc(/C=C/c2cc[n+](C)cc2)ccc1OCC(=O)Nc1ccc(Cl)c(Cl)c1,7.0,60.3*,-32.0,24.4,10.3
O=C1NC(=Nc2ccccc2Cl)S/C1=C\c1ccc(C(=O)O)cc1,-3.5,8.9,3.9,-17.4,1.5
Cc1cc(C)n(-c2nc(NCCCN(C)C)c3c4c(sc3n2)CCCC4)n1,50.0,-0.5,18.4,-3.8,10.3
Cc1c(CCC(=O)O)c(=O)oc2cc3occ(-c4ccc(Cl)cc4)c3cc12,28.3,62.9*,-49.2,0.7,-6.6
COc1cc(C(=O)NCCC(=O)NC2CCC(C)CC2)cc(OC)c1OC (centres undefined),-9.5,3.3,6.5,15.0,7.7
Cc1[nH]n(-c2ccccc2)c(=O)c1N=Nc1ccccc1O,-3.1,67.6*,-9.9,6.5,-3.0
CCC(C)COC(=O)C(C#N)c1nc2ccccc2nc1N1CCCCC1 (centres undefined),17.7,52.8*,-0.6,6.4,13.7
O=[N+]([O-])c1ccc(Sc2cccc[n+]2[O-])c2nonc12,1.0,101.8*,-0.6,-0.9,-1.1
CC(C)=CCc1c(O)ccc(C2COc3c(CC=C(C)C)c(O)cc(O)c3C2=O)c1O (centres undefined),17.3,51.0*,-9.2,5.7,9.6
CC(C)CCNC(=O)c1cn(CC(C)C)c(=O)c2c1c1ccccc1n2C,3.9,1.5,-4.9,4.2,6.6
CC(=O)OCCCNc1cc(Sc2ccc(C)cc2)c2nonc2c1[N+](=O)[O-],6.0,-5.6,1.9,-3.2,-7.5
Cc1cc(Nc2ccccc2)n(-c2ccc(C(=O)O)cc2)n1,3.4,-2.6,-5.1,4.2,5.1
Cc1noc(C)c1S(=O)(=O)N(C)CC(=O)NCc1ccccc1,12.7,0.9,3.2,-10.0,3.1
C=CCN1[C@H](C)COc2cccc(N3CCSCC3)c2S1(=O)=O,·,·,2.0,·,·
CSCC[C@H](NC(=O)OCc1ccccc1)C(=O)O,0.2,-1.8,-1.1,1.1,5.1
Nc1c(-c2ccccc2)nc2ncccn12,·,·,1.4,1.9,-2.5
CCN1CCCCC(NC(=O)c2ccccc2C)C1=O (centres undefined),·,·,6.4,·,·
COc1ccccc1NC(=O)NNC(=O)c1ccc2ccccc2c1,-3.8,-4.0,-3.2,-3.6,6.9
c1ccc(N=NC2=NN(c3ccccc3)CS2)cc1,·,·,29.5*,-0.5,6.8
